Data on ten compounds can be found in ChEMBL document CHEMBL4145642, “Natural Inhibitors of the RhoA-p115 Complex from the Bark of Meiogyne baillonii” (J Nat Prod, 2018).

Each structure is given as a SMILES string.

The target of assay [1] is T1, Rho guanine nucleotide exchange factor 1 (Homo sapiens) (UniProt Q92888).
T1 sequence (whole entry): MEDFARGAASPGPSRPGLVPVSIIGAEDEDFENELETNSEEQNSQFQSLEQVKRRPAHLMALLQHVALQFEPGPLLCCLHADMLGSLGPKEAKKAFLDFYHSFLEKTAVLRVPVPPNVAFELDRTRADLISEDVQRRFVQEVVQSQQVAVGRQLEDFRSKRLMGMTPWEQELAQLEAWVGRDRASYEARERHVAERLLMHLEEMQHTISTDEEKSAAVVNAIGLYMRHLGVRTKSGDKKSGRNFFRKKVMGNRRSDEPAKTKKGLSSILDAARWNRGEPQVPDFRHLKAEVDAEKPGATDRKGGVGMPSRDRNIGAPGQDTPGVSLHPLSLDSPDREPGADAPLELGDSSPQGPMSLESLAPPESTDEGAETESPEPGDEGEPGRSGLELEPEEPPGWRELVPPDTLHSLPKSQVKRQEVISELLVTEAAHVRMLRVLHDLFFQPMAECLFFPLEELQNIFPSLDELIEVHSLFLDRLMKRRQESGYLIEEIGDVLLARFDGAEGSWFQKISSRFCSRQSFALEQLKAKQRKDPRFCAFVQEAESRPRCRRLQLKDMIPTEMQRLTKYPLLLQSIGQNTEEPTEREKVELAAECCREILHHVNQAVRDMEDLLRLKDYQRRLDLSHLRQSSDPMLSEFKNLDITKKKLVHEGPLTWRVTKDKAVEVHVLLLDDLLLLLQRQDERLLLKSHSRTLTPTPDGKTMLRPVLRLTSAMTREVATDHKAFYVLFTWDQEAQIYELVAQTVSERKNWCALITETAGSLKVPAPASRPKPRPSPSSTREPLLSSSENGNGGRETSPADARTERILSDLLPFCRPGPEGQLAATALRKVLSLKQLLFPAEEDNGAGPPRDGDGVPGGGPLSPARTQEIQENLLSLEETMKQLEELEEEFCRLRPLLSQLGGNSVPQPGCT
The experiment in a line: Inhibition of p115 DHPH22 domain (395 to 766 residues) (unknown origin) interaction with GDP-loaded His-tagged RhoA F25N mutant (1 to 180 residues) assessed as reduction in BODIPY-GTP-GDP exchange at 200 uM pretreated for 30 mins followed by RhoA addition by fluorescence based spectrophotometric method relative to control.

Assay [2] deals with T2, Neuroepithelial cell-transforming gene 1 protein (Homo sapiens) (UniProt Q7Z628).
T2 sequence (whole entry): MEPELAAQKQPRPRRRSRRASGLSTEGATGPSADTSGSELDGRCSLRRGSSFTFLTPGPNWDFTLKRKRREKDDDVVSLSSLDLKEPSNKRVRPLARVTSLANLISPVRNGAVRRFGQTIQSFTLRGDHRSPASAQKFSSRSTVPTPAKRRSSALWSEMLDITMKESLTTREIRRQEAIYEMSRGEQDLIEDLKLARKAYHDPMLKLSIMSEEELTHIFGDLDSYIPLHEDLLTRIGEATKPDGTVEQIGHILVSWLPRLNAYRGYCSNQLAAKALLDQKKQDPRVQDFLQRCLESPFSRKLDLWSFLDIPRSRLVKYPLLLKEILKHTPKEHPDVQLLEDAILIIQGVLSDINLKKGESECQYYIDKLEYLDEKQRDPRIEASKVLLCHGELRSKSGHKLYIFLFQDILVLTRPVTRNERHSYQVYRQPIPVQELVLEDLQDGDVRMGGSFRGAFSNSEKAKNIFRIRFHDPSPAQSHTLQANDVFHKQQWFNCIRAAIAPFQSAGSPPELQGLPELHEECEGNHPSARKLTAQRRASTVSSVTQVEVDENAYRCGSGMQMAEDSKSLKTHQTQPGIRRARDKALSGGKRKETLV
The experiment in a line: Inhibition of Net1 (149 to 501 residues) (unknown origin) interaction with GDP-loaded His-tagged RhoA F25N mutant (1 to 180 residues) assessed as reduction in BODIPY-GTP-GDP exchange at 200 uM pretreated for 30 mins followed by RhoA addition by fluorescence based spectrophotometric method relative to control.

Assay [3] addresses Rho guanine nucleotide exchange factor 1 (Homo sapiens, UniProt Q92888, F25N). The assay can be described thus: Inhibition of p115 DHPH22 domain (395 to 766 residues) (unknown origin) interaction with GDP-loaded His-tagged RhoA F25N mutant (1 to 180 residues) assessed as reduction in BODIPY-GTP-GDP exchange pretreated for 30 mins followed by RhoA addition by fluorescence based spectrophotometric method.

The target in assay [4] is Neuroepithelial cell-transforming gene 1 protein (Homo sapiens, UniProt Q7Z628, F25N). The experiment in a line: Inhibition of Net1 (149 to 501 residues) (unknown origin) interaction with GDP-loaded His-tagged RhoA F25N mutant (1 to 180 residues) assessed as reduction in BODIPY-GTP-GDP exchange pretreated for 30 mins followed by RhoA addition by fluorescence based spectrophotometric method. A digest of the protocol: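 Exchange is started with 0.1 μM GDP-loaded His-RhoA F25N (1−180). Fluorescence (ex 480/em 540 nm) is read every minute, and initial rate is taken over the first 15 min. Controls are run with and without GEF.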

As for `C=CCC/C=C/C#CC#CCCCCCCCC(=O)O`, the inhibition in assay [1] was 0%.

With `C=CCC/C=C\C#CC#CCCCCCCC1=C[C@@H](C)OC1=O`, the inhibition in assay [1] came out at 0%.

Turning to `COc1cc(C)c2c(c1)Oc1c(cc(OC)cc1C(=O)O)OC2=O`, the values for the inhibition in assay [2] and in assay [1] were 5% and 1%, respectively.

For the compound `COc1c(O)cc2c3c(cc4ccccc4c13)NC(=O)C2=O`, the inhibition in assay [2] is 4%; in assay [1] it was 0%.

For `COc1c(O)cc2c3c(cc4c(O)cccc4c13)NC2=O`, the inhibition in assay [2] was determined as 5%; in assay [1], 0%.

`C=CCC/C=C/C#CC#CCCCCCC[C@H]1C(=O)O[C@H](C)[C@@H]1OC(C)=O`: the inhibition in assay [1] was found to be 10%.

Turning to `C=CCC/C=C\C#CC#CCCCCCC[C@H]1C(=O)O[C@H](C)[C@@H]1OC(C)=O`, the inhibition in assay [1] turned out to be 0%.

In the case of `COc1cc(C)c2c(c1C=O)Oc1c(c(C)c(O)c3c1C(O)OC3=O)OC2=O` (stereo unspecified) [STICTIC ACID], the IC50 in assay [3] amounted to 187 µM. Besides, the inhibition in assay [1] amounted to 50.5%.

With `C=CCC/C=C/C#CC#CCCCCCCCC[C@H]1C(=O)O[C@H](C)[C@@H]1OC(C)=O`, in assay [1], the inhibition was 0%.

As for `CN1CCc2cc3c(c4c2c1cc1ccccc14)OCO3` [DEHYDROROEMERINE], the values for the inhibition in assay [2] and in assay [1] were 83% and 21%, respectively. The IC50 in assay [4] was 120 µM.
